# MIN6 prolif: inducers of beta-cell replication in MIN6 cells; proliferation, % at 10 µM; MIN6 cells proliferation, ATPlite luminescence, 48 h; cells starved in 0.2% serum; 100% = growth in 10% serum; hit rate 0.29% among 330,000;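 active means compounds whose signal lies at least 3.5 SD above the mean of all wells on their plate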;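 further: 0% = DMSO-treated cells in low-serum medium and 100% = 10% serum control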
# CR mimetic SO: caloric restriction mimetics inhibiting age-related superoxide in yeast; S. cerevisiae aged cells, superoxide DHE fluorescence; hits give low values; superoxide response (% of plate mean), % at 10 µM; hit rate 0.18% among 330,000;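 active means superoxide response under a set limit, about three screen SD below normal, cut at about 65% in these data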;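 further: yeast aged for seven days with compound at 30 °C before DHE staining; 100% = average MFI of all compound-treated wells on the plate with controls excluded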
# Rce1 inh: inhibitors of yeast Ras-converting enzyme; Q03530; yeast membranes, quenched prenylated peptide cleavage fluorescence; calls only; hit rate 0.27% among 290,000;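 active means fall in fluorescence gain of 50% or more versus controls, with final raw signal at or below 3038400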;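 further: plate controls were neutral control wells for no effect and wells lacking membranes for full effect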
# Target sequence (Q03530 whole entry, looked up): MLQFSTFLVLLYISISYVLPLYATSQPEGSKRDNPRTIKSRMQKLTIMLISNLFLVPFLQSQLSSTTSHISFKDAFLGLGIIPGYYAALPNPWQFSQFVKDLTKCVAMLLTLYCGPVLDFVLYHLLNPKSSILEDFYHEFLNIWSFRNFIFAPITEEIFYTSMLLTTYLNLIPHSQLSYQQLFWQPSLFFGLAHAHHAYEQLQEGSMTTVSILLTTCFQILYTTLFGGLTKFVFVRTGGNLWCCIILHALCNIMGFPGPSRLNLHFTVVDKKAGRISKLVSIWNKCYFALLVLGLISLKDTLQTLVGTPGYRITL
# T cell HTS: modulates CD8 T cell binding to vesicles. hit rate 0.068% among 330,000. 2C CD8+ T cell-vesicle binding, flow cytometry; hits give low values. AID 2052. response (vesicle binding), % at 7 µM;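 active means response, share of CD8 T cells binding vesicles, and their 90th percentile fluorescence all below set limits, cut at about 80% in these data, passing the limit was not always enough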;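 further: values below 100% mean blocked vesicle binding to the CD8+ T cells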
#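 incubation = binding step 1.5 h, 37 °C, antibody labelling 20 min, ice | test system = 2C mouse CD8+ T cells | read-out basis = percent CD8+ FL2 mean versus row control | controls = Peptide-free naked vesicles (low) and QL9 vesicles with 0.7% DMSO vehicle (high) | detection = flow cytometry of vesicle-bound cells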
# V-ATPase pHluor: yeast V-ATPase proton transport regulation by pHLuorin. S. cerevisiae, pHLuorin cytosolic pH fluorescence. response, % at 10 µM. hit rate 0.37% among 350,000. AID 504577; in the data active means response mostly above about 7.3%, no sharp cut-off; inactive means mostly below about 5.4%; further: actives read high
# proKLK7 act: activators of human kallikrein-7 zymogen. activation, % at 7 µM. purified proKLK7, EDANS-DABCYL substrate fluorescence; 100% is mature enzyme control, 0% vehicle. P49862. hit rate 0.9% among 370,000;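 active means activation above the mean of all tested compounds plus 3 SD, computed per campaign excluding outliers beyond control limits, cut at about 13% in these data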
# Target sequence (P49862 whole entry, looked up): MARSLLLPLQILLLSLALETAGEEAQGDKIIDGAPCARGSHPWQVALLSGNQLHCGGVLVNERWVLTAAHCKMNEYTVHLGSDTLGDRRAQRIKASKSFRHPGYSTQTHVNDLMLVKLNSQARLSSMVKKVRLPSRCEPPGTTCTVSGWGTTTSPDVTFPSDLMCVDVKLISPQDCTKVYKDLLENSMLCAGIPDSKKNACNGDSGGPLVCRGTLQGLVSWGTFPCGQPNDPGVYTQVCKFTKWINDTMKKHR
# proKLK7 act conf: confirmation of human kallikrein-7 zymogen activators; shares compounds with proKLK7 act; purified proKLK7, EDANS-DABCYL substrate fluorescence; scaled: vehicle 0, mature enzyme 100; activation, % at 7 µM; hit rate 68% among 3,200; AID 686949;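 active means activation, as change over the incubation, above the mean of all tested compounds plus 3 SD, cut at about 13% in these data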
# EDANS interfere: fluorescence interference counter-screen for KLK7 activators. EDANS-DABCYL substrate fluorescence interference, no enzyme, 4 h; solvent 0%, active enzyme control 100%. shares compounds with proKLK7 act. hit rate 80% among 3,200. activation, % at 7 µM. AID 686952;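 active means activation above the all-compound mean plus 3 SD, ignoring values outside control-based bounds, cut at about 4.8% in these data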;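 further: value is the 4 h activation minus the activation read at time zero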
# K7 EDANS ctr: optically interferes with EDANS-DABCYL fluorescence, kallikrein-7 activator counter-screen; shares compounds with proKLK7 act; EDANS-DABCYL peptide fluorescence interference, no enzyme; EC50, µM; hit rate 20% among 250; AID 720493;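 active means compounds that raise the fluorescence signal in this interference counterscreen, with EC50 at or below 10 µM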;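 further: intact quenched peptide substrate alone read at 355 nm excitation and 520 nm emission; signal is fluorescence gain from T0 to T4 after four hours at room temperature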
# The depositor's hits bear a star; i = inactive; ? = inconclusive; / = not tested or not shown. Rows were chosen to be rich in hits. Some 1.9% of all compounds tested hit in one or more screens of this group.
SMILES,MIN6 prolif,CR mimetic SO,Rce1 inh,T cell HTS,V-ATPase pHluor,proKLK7 act,proKLK7 act conf,EDANS interfere,others
CCOC(=O)c1cc2c(=O)n3ccccc3nc2n(CC2CCCO2)c1=NC(=O)/C=C/c1ccccc1 (stereo unspecified),-2.1,99.7,/,233.2,-2.8,92.2*,16.1*,1.0,K7 EDANS ctr=>69.5
Cc1cc(Cl)n2c(nc3ccccc32)c1C#N,/,/,i,/,-35.1,2.3,/,/,
Cn1c2ccccc2c(=O)c2ccc(F)cc21,-2.5,99.7,i,631.6,-1.6,12.7*,49.8*,43.8*,
COc1ccc(-c2oc3c(c2C#CCCCCO)C(OCCO)CC3)cc1 (stereo unspecified),/,/,/,/,/,5.5,/,/,
CC(=O)Nc1ccc(S(=O)(=O)NCCC(=O)NNC(=O)c2ccncc2)cc1,3.9,86.8,/,337.5,1.0,0.1,/,/,
COc1ccc(SCCN2CC[C@@H](C(C)(C)C)CCC2=O)cc1,1.1,91.7,/,291.8,0.6,0.3,/,/,
O=C(Cc1cc(=O)oc2cc(O)ccc12)NC(Cc1ccc(Cl)cc1)C(=O)O (stereo unspecified),-1.0,106.2,?,224.0,-1.4,45.7*,65.0*,68.0*,
COC(=O)c1cc(Cl)ccc1NCC(N)c1ccccc1 (stereo unspecified),/,/,/,/,/,17.7*,-41.0,-39.9,
CC(=O)N1CCc2nc3ccccc3cc21,/,/,/,/,-0.7,9.1,/,/,
COc1ccc(NC(=O)NNC(=O)CCc2ccc(O)c(O)c2)cc1OC,-3.4,100.4,i,231.6,5.0,24.1*,26.7*,24.2*,
CCOC(=O)CCn1c(CC(=O)OCC)nc2ccccc21,-0.6,102.6,i,283.8,5.0,0.1,/,/,
CCCC(=O)N1CCC[C@]2(CC[C@H](CCC(=O)OCC)O2)C1,/,/,/,/,/,-0.1,/,/,
CCN(CC)CCN1C(=O)c2ccccc2NC1c1ccccc1F (stereo unspecified),-0.3,94.6,i,183.4,0.2,73.6*,26.1*,37.6*,
CC[C@]12c3[nH]c4cc(-c5ccco5)ccc4c3CCN1C(=O)[C@@H](CC(=O)NCc1ccc(OC)c(OC)c1)C[C@@H]2C(=O)N1CCN(C(=O)c2ccco2)CC1,/,80.2,/,/,-0.5,122.3*,62.9*,74.2*,
O=C(Nc1cccc(-c2cn3cccnc3n2)c1)c1ccco1,1.4,91.4,?,334.0,-1.8,/,/,/,
CCN(CC)CCN1C(=O)c2ccccc2NC1c1ccc(N(C)C)cc1 (stereo unspecified),-0.3,78.3,i,499.2,-1.7,2.8,/,/,
CC(=O)Nc1ccc(SC[C@H](C)CN2CC[C@H](C(C)(C)C)CCC2=O)cc1,5.3,114.7,/,425.5,-0.7,0.1,/,/,
CCOC(=O)NN1C(=O)c2ccccc2NC1c1ccc(OC)c(OC)c1 (stereo unspecified),0.1,95.4,i,686.4,5.1,19.7*,25.1*,26.4*,
Cc1ccc(S(=O)(=O)c2nnn3c2nc(N2CCN(c4ccccn4)CC2)c2ccccc23)cc1C,-3.7,98.0,i,165.5,-5.3,-0.2,/,/,
O=C1OCCN1C(=O)[C@H]1[C@H](c2ccc(Cl)cc2)C(c2ccc(F)cc2)=NN1c1ccc(Br)cc1,/,94.5,/,/,-0.5,-2.4,/,/,
COC(=O)C1=NN(c2cccc(C)c2)C2C(=O)N(c3ccccc3OC)C(=O)C12 (stereo unspecified),-1.4,103.4,i,257.9,1.1,14.9*,-51.6,-46.7,
COC(=O)C1CN(C2CCCC2)CCS(=O)(=O)N1Cc1ccc(C)cc1 (stereo unspecified),/,/,/,/,/,0.5,/,/,
COc1cc(OC)c(OC)cc1/C=C1/Cc2ccccc2C1=O,0.0,87.2,i,i,-118.0,21.2*,91.7*,89.8*,
Cc1cc(=O)oc2cc3c(cc12)OCO3,-2.6,91.3,i,344.7,5.2,35.8*,66.5*,74.3*,
CCN(CC)CCN1C(=O)c2ccccc2NC1c1ccc(Br)cc1 (stereo unspecified),-0.4,113.1,i,355.7,-9.6,60.8*,12.3,23.2*,
SMILES,MIN6 prolif,CR mimetic SO,Rce1 inh,T cell HTS,V-ATPase pHluor,proKLK7 act,proKLK7 act conf,EDANS interfere,others
CCN1C(=O)/C(=C2\SC(=S)N(CCCOC)C2=O)c2ccccc21,-1.0,89.9,i,279.1,-0.7,19.7*,0.6,1.0,
CCOC(=O)N1CCC(NC(=O)c2ccc3c(c2)N(C)CCS3)CC1,0.2,97.5,/,520.5,-1.7,50.7*,66.3*,72.6*,
CC(=O)c1cccc(S(=O)(=O)NCCCN2CCOCC2)c1,2.9,85.5,/,330.0,1.4,0.9,/,/,
COC(=O)C1=NN(c2ccccc2OC)C2C(=O)N(c3ccccc3OC)C(=O)C12 (stereo unspecified),0.1,117.0,i,445.3,-6.9,14.8*,8.1,10.6*,
N#CCSc1nc2c(cc1C#N)CCCCCC2,-1.8,93.1,/,157.5,-7.6,14.8*,34.0*,33.4*,
Cc1cccc(C2Nc3ccccc3C(=O)N2CCc2ccccc2)n1 (stereo unspecified),-2.6,87.4,i,288.3,-3.0,20.9*,6.2,10.6*,
CCC1(CC)Cc2ccccc2-c2nc(NCCO)[nH]c(=O)c21,-2.3,93.3,i,/,1.8,24.7*,-21.2,-28.0,
COc1cc2c(cc1/C=C/C(=O)O)OC(C)C2 (stereo unspecified),2.9,120.2,?,460.5,-2.0,63.9*,64.4*,74.0*,
CC[C@]12c3[nH]c4cc(-c5ccco5)ccc4c3CCN1C(=O)[C@@H](CC(=O)NCCN1CCOCC1)C[C@@H]2C(=O)N1CCN(C(=O)C2CC2)CC1,/,106.9,/,/,-0.7,110.5*,75.5*,83.3*,
CCN(CC)S(=O)(=O)c1ccc(OC)c(NS(=O)(=O)Cc2ccccc2)c1,0.0,98.9,i,126.9,-1.3,0.2,/,/,
O=C(Nc1nc2c(s1)CN(Cc1ccccc1)CC2)c1cccc(S(=O)(=O)N2CCc3ccccc32)c1,-4.4,92.8,i,199.3,6.2,640.5*,20.6*,17.8*,
O=C(COC(=O)C12CC3CC(CC(O)(C3)C1)C2)Nc1cccc(Br)c1,-0.3,/,/,/,-5.1,-0.1,/,/,
COc1ccc(/C=C/C(=O)NC(=S)NNC(=O)Cc2cccs2)cc1OC,0.1,122.8,i,420.6,-1.9,-1.3,/,/,
CC1=C(C(=O)Nc2ccccn2)C(c2cn(C)nc2C)C2=C(CCCC2=O)N1 (stereo unspecified),0.8,97.4,/,242.2,0.2,15.5*,19.2*,20.7*,

# Assay outcomes: PubChem BioAssay, several laboratories
